Measurements from different studies.
Lines come from different studies, so protocols differ.
Target: Interferon-induced, double-stranded RNA-activated protein kinase (EIF2AK2, Homo sapiens, UniProt P19525)

Compound	observed	method	tested at	remaining binding [%]
CN(C)c1ncc(F)c(-c2cnn3ncccc23)n1	binding	–	1 µM	100
O=C(O)[C@H]1[C@H](Cn2nnc3ccccc3c2=O)CC[C@@H]1C(=O)c1ccc(OCCC2CCOCC2)cc1	cell-free assay	competition with immobilised ligand	1 µM	91
COc1cnc(Nc2cccc(S(N)(=O)=O)c2)nc1N1CCN(c2ccccc2)C(=O)C1	binding	competition with immobilised ligand	1 µM	99
CN1CCN(c2cnc3c(C4CCN(C(=O)c5ccc(OC(F)(F)F)cc5N)CC4)ncnc3c2)CC1	cell-free assay	competition with immobilised ligand	1 µM	85
O=C(NCCCN1CCOCC1)c1ccc(Nc2ncc(Cl)c(-c3ccc(Cl)s3)n2)cc1	binding	competition with immobilised ligand	1 µM	58
O=c1nc(-c2ccccn2)sc2ccccc12	binding	competition with immobilised ligand	1 µM	100
Cc1cnn2ncc(-c3ccnc(N(C)C)n3)c2c1	binding	–	1 µM	100
O=C(c1ccc(Nc2nccc(-c3cc4ccccc4s3)n2)cc1)N1CCC(N2CCCC2)CC1	binding	competition with immobilised ligand	1 µM	21
N[C@@H]1CCN(c2nccc(-c3cnn4ncccc34)n2)C1	binding	–	1 µM	100
CN(C)c1ncnc(-c2ccc3nc(Nc4cc(CN5CCN(C(=O)CC(F)(F)F)CC5)ccn4)[nH]c3c2)c1Cl	cell-free assay	competition with immobilised ligand	1 µM	100
FC(F)(F)Oc1cccc(-c2cnc3ccc(-c4ccncc4)nn23)c1	cell-free assay	competition with immobilised ligand	5 µM	65
F[C@@H]1CCN(c2nccc(-c3cnn4ncccc34)n2)C1	binding	–	1 µM	100
CC(=O)C1=C(C)N(c2cccc(C(F)(F)F)c2)C(=O)N[C@@H]1c1ccc(C#N)nc1	cell-free assay	competition with immobilised ligand	1 µM	83.4
O=C(c1ccc(Nc2ncc(Cl)c(-c3cc4ccccc4s3)n2)cc1)N1CCC(N2CCCC2)CC1	binding	competition with immobilised ligand	1 µM	22
c1cncc(-c2cccc(Nc3nccc(NC4CCCCC4)n3)c2)c1	binding	competition with immobilised ligand	10 µM	100
CN(CCCC(F)(F)F)c1nccc(-c2cnn3ncccc23)n1	binding	–	1 µM	100
CCS(=O)(=O)c1cc2cc(C[C@](O)(CC(C)(C)c3ccc(F)cc3C(N)=O)C(F)(F)F)[nH]c2cn1	cell-free assay	competition with immobilised ligand	1 µM	52
O=C(NCC1CCOCC1)c1n[nH]cc1NC(=O)c1c(F)cccc1F	binding	competition with immobilised ligand	1 µM	100
C[C@@H]1CCN(c2nccc(-c3cnn4ncccc34)n2)C1	binding	–	1 µM	83
CNC(=O)[C@@H]1CC[C@@H](n2c(-c3ccc4cnccc4c3)nc3ccc(C(=O)NCc4cccc(C(N)=O)c4)cc32)C1	binding	competition with immobilised ligand	1 µM	94
